# Screening data (PubChem BioAssay)
# TDP2 absorb: blocks human TDP2 phosphodiesterase activity | O95551 | recombinant TDP2, T5PNP hydrolysis, p-nitrophenol absorbance 415 nm | inhibition, % at 12.8 µM | actives 0.34% (n = 370,000) | AID 720702;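 active means inhibition above the mean of all tested compounds plus 3 SD, set per campaign, cut at about 25% in these data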;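 further: 0% = DMSO with enzyme and 100% = buffer with substrate but no TDP2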
#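 Read-out basis: percent inhibition. System: recombinant human TDP2. Buffer or medium: Mg2+-containing Tris-HCl buffer, pH 7.5. Repeats: single replicate. Timing: reaction 2 h, 37 °C. Benchmarks: high control without enzyme, low control DMSO plus TDP2. Probe or stimulus: 5 mM T5PNP. Doses: 12.8 µM only. Measured by: epi absorbance of p-nitrophenol freed from T5PNP by hydrolysis.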
# MBD2 inh: MBD2-methylated oligo binding inhibition. Q9UBB5. TR-FRET, MBD2 binding to methylated oligonucleotide. inhibition, % at 4.4 µM. actives 0.31% (n = 370,000); in the data active means inhibition above about 13%
# Target sequence (Q9UBB5 whole entry, looked up): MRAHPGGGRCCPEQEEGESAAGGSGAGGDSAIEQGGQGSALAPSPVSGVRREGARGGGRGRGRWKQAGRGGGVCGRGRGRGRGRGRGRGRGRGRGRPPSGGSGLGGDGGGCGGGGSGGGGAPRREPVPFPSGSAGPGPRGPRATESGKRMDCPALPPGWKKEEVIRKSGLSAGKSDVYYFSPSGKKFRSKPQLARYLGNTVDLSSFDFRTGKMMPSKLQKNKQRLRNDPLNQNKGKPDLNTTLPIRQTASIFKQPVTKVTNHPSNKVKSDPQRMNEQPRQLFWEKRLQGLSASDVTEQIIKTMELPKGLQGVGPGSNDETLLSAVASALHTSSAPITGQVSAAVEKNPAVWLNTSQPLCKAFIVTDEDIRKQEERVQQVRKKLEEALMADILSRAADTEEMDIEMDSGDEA
# UHRF1 binding: human UHRF1 methylated DNA binding inhibitors; UHRF1 binding to methylated oligo, TR-FRET; inhibition, % at 4.4 µM; actives 0.75% (n = 370,000); AID 687016; in the data active means inhibition above about 21%;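 further: UHRF1 SRA domain binding a hemimethylated CpG hairpin DNA probe; 0% = median of test compound wells and 100% = reference inhibitor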
# LEDGF integ inh: blocks HIV-1 LEDGF/p75-dependent DNA integration. AID 743269. inhibition, % at 3.7 µM. TR-FRET IN-LEDGF/p75 DNA integration, Eu/Cy5. actives 0.64% (n = 370,000);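 active means inhibition above the screen-wide mean plus 3 SD, cut at about 13% in these data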;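 further: signal is the Cy5 over europium emission ratio at 671 and 618 nm; 0% = plate median of compound wells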
# * = called active by the depositor. Sampled rows, rich in hits. Any-hit rate of the full collection: about 1.6%.
SMILES,TDP2 absorb,MBD2 inh,UHRF1 binding,LEDGF integ inh
CN1CCN(C(=O)Cn2ncc3c([nH]c4ccccc43)c2=O)CC1,10,4,23*,4
CCOc1ccc(Nc2ccc([N+](=O)[O-])c3nonc23)cc1,4,-22,-21,-4
CO/N=C/C(=N\Nc1ccccc1)C(=O)c1ccccc1,4,-3,-3,-1
N#C/C(=C\c1c[nH]c2ccccc12)C(N)=O,-2,-6,-10,-2
CC(C)C[C@@H](CNCC(=O)[C@H](Cc1c[nH]c2ccccc12)NC(=O)c1[nH]cnc1C(=O)N[C@@H](C)CN)NC(=O)c1nc[nH]c1C(=O)N[C@@H](C)C(=O)O,8,8,22*,1
CCC(=O)OC1(C)C(=O)C=C2C=C(CCCC(=O)OC)OC=C2C1=O (stereo not drawn),10,-4,1,16*
COc1cccc2c1C(=O)c1c(O)c3c(c(O)c1C2=O)CC(O)(C(C)=O)CC3OC1CC(O)C(O)C(C)O1 (stereo not drawn),8,78*,81*,-3
COCCCNC(=O)C[C@H]1C[C@@]2(C(=O)OC)C(=C[C@H](C(C)C)O[C@@H]2C2CC2)N(Cc2ccc3c(c2)OCO3)C1=O,4,-3,-4,3
COc1ccc(S(=O)(=O)Nc2cc(Sc3ncn[nH]3)c(O)c3ccccc23)cc1,65*,-6,1,45*
CC12CCC(C(=O)N(CC(O)CN3CCN(Cc4ccccc4)CC3)C1=O)C2(C)C (stereo not drawn),13,9,24*,2
Cc1ccc2nc(-c3ccccc3)cn2c1,-13,1,4,3
C[C@H](O)[C@@H]1C(=O)N2CCc3c([nH]c4c(-c5ccccc5)cccc34)[C@@H]2C[C@@H]1N(C)C(=S)NCCc1ccccc1,-3,0,1,-4
CCN(CC)C(=S)SC1=CCS(=O)(=O)C1,-1,7,26*,6
CCN1CCN(Cc2ccc(NC(=O)c3ccc(C)c(NC(=O)c4nccn4C)c3)cc2C(F)(F)F)CC1,-2,8,3,4
COC(=O)c1ccc2nc(-c3cccc(Cl)c3)c(Cc3ccccc3OC)n2c1,0,7,21*,4
COc1ccc(/C=N/OCC(=O)N=Nc2c(O)[nH]c3ccc(Br)cc23)cc1,-3,6,21*,0
CCOc1cc(CCNC(=O)c2cc3ccsc3n2C)ccc1OC,-5,-1,3,3
COc1cccc(C(=O)N/N=C(/CCC(=O)O)c2ccccc2)c1,3,-6,-1,0
CN1CCN(CCCCOc2ccc(F)cc2)CC1,9,12,22*,4
Cc1ccc(SCCC(=O)Nc2ccccc2C(=O)NC(C)C)cc1,8,6,22*,1
COc1cccc(C2C(C(=O)Nc3ccccc3)=C(C)N=c3s/c(=C/c4ccc(OCC(=O)O)cc4)c(=O)n32)c1 (stereo not drawn),8,-5,-5,4
COc1cc(-c2cccc([C@H]3[C@@H]4C=CC[C@@H](C)[C@@H]4C(=O)N3Cc3ccccc3)c2)cc(OC)c1OC,-8,6,46*,1
COC(=O)c1cn(C(=O)c2ccccc2Cl)c2ccccc12,8,0,25*,0
O=C(Nc1ccc(N2CCN(C(=O)c3ccco3)CC2)cc1)c1ccc(Br)cc1,5,-1,70*,0
COC(=O)C[C@H]1CC[C@@H]2[C@H](COc3ccc(NC(=O)c4ccccc4OC)cc3C(=O)N2C)O1,-3,-2,2,3
SMILES,TDP2 absorb,MBD2 inh,UHRF1 binding,LEDGF integ inh
Cc1ccc(CNCc2cccnc2)cc1,1,-5,0,-3
COc1ccccc1Cc1c(-c2ccc(Cl)cc2)nc2ccc(C)cn12,-5,5,21*,-1
O=C(Nc1ccccn1)c1ccc2c(=O)n3c(nc2c1)CCCCC3,2,10,21*,9
COc1cc(NC(=O)C2CCCN(S(=O)(=O)c3ccc(Br)s3)C2)cc(OC)c1 (stereo not drawn),-3,0,1,-3
Cc1ccc(N2NC(=O)/C(=C/c3ccc(-c4ccc(Cl)c(C(=O)O)c4)o3)C2=O)cc1,-4,-5,-1,2
Cc1ccc(C2=NC(=O)/C(=C/c3cc(O)c(O)c(Br)c3)S2)cc1,-6,38*,50*,89*
CN1C(=O)C[C@@](C#N)(C(=O)N2CCOCC2)[C@H]1c1ccccc1,1,-2,-1,2
COc1cc2c(c(OC)c1OC)[C@@]1(c3ccccc3)CCCC[C@H]1[C@@H]2NC(=O)C(F)(F)F,-3,6,-1,4
O=C(NC1CCN(S(=O)(=O)c2ccc(Cl)cc2)CC1)c1cccnc1,2,10,31*,0
C[C@H]1[C@H](NCc2cccnc2)CC[C@@]23CCCN2C(=O)CCC[C@@H]13,3,0,0,10
C[C@@H]1CCCN1c1ccc2c(c1)O[C@H]1CCN(C1)S2(=O)=O,-11,5,0,-8
COc1ccc(Nc2nc(=O)c3cc([N+](=O)[O-])ccc3s2)cc1,11,7,25*,-1
CC1(C)C2CCC1(C)C(NC(=O)/C=C/c1ccccc1)C2 (stereo not drawn),-4,-5,25*,-2
O=[N+]([O-])c1cccc(NC(=S)N2CCCC2)c1,24,7,27*,2
CC(C)(C)CCNc1nc(-c2ccccn2)nnc1-c1ccccc1,13,-3,1,-4
COc1cc(OC)c2c(O)c3c(=O)cc(C)oc3c(-c3c(OC)cc4cc5c(c(O)c4c3O)C(=O)CC(C)(O)O5)c2c1 (stereo not drawn),2,7,3,2
CCOC(=O)[C@@]12CCC3=C1N(CCC3)C(=O)[C@H](CC(=O)NCCc1ccccc1OC)C2,2,-4,1,-6
Cc1cc(C)cc(NC(=O)NCCCN2CCN(c3ccc(F)cc3)CC2)c1,5,-3,-1,1
CCOC(=O)c1cnc2ccccc2c1Nc1ccc(C(=O)O)cc1,-1,3,26*,-1
CCOc1ccc(-n2nnc3c(=O)n(C/C=C/c4ccccc4)cnc32)cc1,7,-1,23*,1
Cc1ccc(NC(=S)NCC2CCN(C(C)c3ccccc3)C2)cc1C (stereo not drawn),0,1,23*,1
COc1cc(C2(c3ccc(O)c(OC)c3)C(=O)Nc3c(C)cc(Br)cc32)ccc1O,2,0,31*,-3
O=C(Nc1ccc(Cl)cc1)c1ccc2c(=O)n3c(nc2c1)CCCCC3,-7,-1,1,-3
Cc1cccc(NC(=O)CSc2ccc(-c3ccc4c(c3)OCO4)nn2)c1C,9,13,27*,2
COc1ccc(/C=N/NC(=O)CN(Cc2ccccc2)S(=O)(=O)c2ccc3c(c2)OCCO3)cc1,1,4,0,3
COCCn1cnc2c(c1=O)c1nc3ccccc3nc1n2/N=C/c1cccc(OC)c1,-5,3,24*,-4
O=C(CSc1nnc(-c2ccccc2)n1Cc1ccco1)Nc1ccc(Oc2ccccc2)cc1,5,2,2,0
COc1cc(/C=c2\sc3nc(=O)c(-c4ccccc4)nn3c2=O)ccc1OCCC(C)C,1,-4,0,0
